Bioassay records (PubChem BioAssay)
OX1R antag-1 = antagonists of human orexin 1 receptor. O43613. inhibition, % at 5 µM. hit rate 0.43% among 330,000. CHO/OX1R cells, Fluo-8 calcium fluorescence, orexin A;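 active = inhibition above its plate's threshold, mean inhibition of all tested compounds on the plate plus 3 SD, cut at about 37% in these data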;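 note: 0% = orexin A challenge wells and 100% = SB-334867-A antagonist wells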
TAAR1 agonist = human TAAR1 agonism. Q96RJ0. CHO RD-HGA16 TAAR1, Fluo-8 calcium fluorescence; vehicle wells 0%, saturating PEA agonist 100%. activation, % at 3 µM. hit rate 0.99% among 360,000;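 active = activation above the mean activation of all test compounds in the run plus 3 SD, cut at about 38% in these data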
Target sequence (Q96RJ0 whole entry, looked up): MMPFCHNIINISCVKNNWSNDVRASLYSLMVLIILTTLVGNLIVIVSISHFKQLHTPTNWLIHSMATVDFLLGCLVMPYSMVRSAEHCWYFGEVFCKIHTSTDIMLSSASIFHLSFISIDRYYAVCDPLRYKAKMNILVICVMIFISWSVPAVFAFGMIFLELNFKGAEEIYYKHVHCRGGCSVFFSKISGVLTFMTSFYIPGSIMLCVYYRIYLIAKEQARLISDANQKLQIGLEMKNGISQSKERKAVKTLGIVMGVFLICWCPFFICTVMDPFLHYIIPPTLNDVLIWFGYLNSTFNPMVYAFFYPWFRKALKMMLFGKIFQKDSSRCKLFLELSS
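test system = CHO RD-HGA16 cells carrying human TAAR1 plus Gα16 | schedule = 17-24 h seeding, 75 min 37 °C dye, 30 min RT | compound dosing = 3 µM single concentration | control set = DMSO and PEA EC100 | replicates = n 1 | signal = Fluo-8 fluorescence, 5 s baseline then 140 s kinetic read | measure = percent activation vs PEA EC100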
OX1R antag-2 = antagonists of human orexin 1 receptor (OX1R). inhibition, % at 6.6 µM. hit rate 1.8% among 330,000. OX1R-expressing cells, FRET antagonist read-out. O43613; in the data active = inhibition mostly above about 38%, no sharp cut-off; inactive = mostly below about 40%;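 note: 0% = agonist challenge alone and 100% = reference antagonist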
TAAR1 antag = antagonists of human TAAR1; CHO RD-HGA16 TAAR1, Fluo-8 calcium fluorescence, antagonist; inhibition, % at 3 µM; AID 624466; hit rate 1.5% among 360,000; Q96RJ0;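 active = inhibition above a per-plate cutoff, the mean inhibition of test compounds on that plate plus 3 SD, cut at about 49% in these data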;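 note: 0% = DMSO plus EC80 beta-PEA response and 100% = DMSO alone without agonist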
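Test system – hTAAR1-expressing CHO RD-HGA16 cells, Gα16-coupled · Also added – β-PEA at EC80 concentration, post-compound challenge · Compound – 3 µM, single point · Incubation – dye loading 75 min at 37 °C, then 30 min room temperature · Measured by – Fluo-8 intracellular calcium dye fluorescence, real-time kinetic reads · Benchmarks – vehicle and agonist controls · Replicates – singlicate, one well per test compound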
CHO parental Ca = counter-screen: ATP calcium response change in parental CHO cells | parental CHO-K1, ATP-induced calcium, Fluo-8 fluorescence | inhibition, % at 5.6 µM | hit rate 0.63% among 330,000 | AID 463079;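 active = inhibition above that plate's mean sample inhibition plus 3 SD, cut at about 26% in these data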;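 note: 0% = ATP-challenged DMSO wells and 100% = DMSO wells without ATP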
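Assay system – parental CHO cells · Reagent – ATP stimulus · Detection – intracellular calcium via Fluo-8 no-wash fluorescent dye · Evaluation – percent inhibition of ATP-evoked calcium rise, normalized to controls · Controls – ATP wells versus no-ATP DMSO wells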
TAAR1 nonsel count = counter-screen for TAAR1 antagonists: nonselective antagonists; shares compounds with TAAR1 antag; counterscreen cell line, calcium fluorescence, antagonist mode; inhibition, % at 3 µM; hit rate 77% among 2,400; in the data active = inhibition above about 22%;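 note: CHO-Ga16 host cells stimulated with ATP at an EC80 level; 0% = agonist EC80 plus vehicle and 100% = vehicle without agonist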
TAAR1 antag conf = confirmation of human TAAR1 antagonists. shares compounds with TAAR1 antag. TAAR1-expressing cells, fluorescence antagonist read-out. inhibition, % at 3 µM. hit rate 40% among 2,400; in the data active = inhibition above about 49%;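 note: CHO-Ga16 host cells challenged with agonist PEA near its EC80; 0% = agonist at EC80 plus vehicle and 100% = vehicle with no agonist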
Ga16 nonsel ag = nonselective Ga16 agonist in TAAR1 antagonist counter-screen. shares compounds with TAAR1 antag. Ga16-expressing cells, calcium fluorescence, agonist counterscreen. activation, % at 3 µM. hit rate 18% among 2,400; in the data active = activation above about 12%;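 note: 0% = vehicle wells and 100% = saturating stimulus response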
TAAR1 ag counter = activates human TAAR1 in antagonist counter-screen | hTAAR1 cell line, fluorescence activation, agonist mode | hit rate 2% among 2,400 | shares compounds with TAAR1 antag | activation, % at 3 µM; in the data active = activation above about 37%;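 note: CHO cells stably expressing TAAR1 with calcium dye readout; 0% = DMSO vehicle and 100% = full agonist response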
The depositor's hits bear a star. Shown are actives, neighbours in structure and some others; about 4% of the full set was active somewhere.

What do the screens show for `COc1ccccc1CCn1cnc(-c2ccc(F)cc2)c1CC(C)C`?
TAAR1 agonist: 27; TAAR1 antag: 63*; TAAR1 nonsel count: 29*; TAAR1 antag conf: 62*; Ga16 nonsel ag: 11; TAAR1 ag counter: 66*

What do the screens show for `Cc1ccc2nc(-c3ccc(CN4CCC(c5nc6ccccc6[nH]5)CC4)cc3)c(-c3ccccc3)nc2c1`?
TAAR1 agonist: 32; TAAR1 antag: 73*; TAAR1 nonsel count: 46*; TAAR1 antag conf: 60*; Ga16 nonsel ag: 15*; TAAR1 ag counter: 21

How did O=C(O)/C=C/C(=O)Nc1ccc(C(=O)c2ccccc2)cc1 do in these assays?
OX1R antag-1: 9; TAAR1 agonist: 1; OX1R antag-2: 1; TAAR1 antag: -5; CHO parental Ca: 0

How did CC(C)C(OC(=O)/C=C/c1ccc2c(c1)OCO2)C(=O)NC(N)=O (stereo not given) do in these assays?
OX1R antag-1: 0; TAAR1 agonist: 2; OX1R antag-2: 17; TAAR1 antag: 2; CHO parental Ca: -5

Results for CCC(=O)Nc1cccc(-c2nnc(-c3cccc(NC(=O)CC)c3)o2)c1 ?
OX1R antag-1: 9; TAAR1 agonist: 21; OX1R antag-2: 7; TAAR1 antag: 56*; CHO parental Ca: -7; TAAR1 nonsel count: 22*; TAAR1 antag conf: 43; Ga16 nonsel ag: 7; TAAR1 ag counter: 9

How did CSc1ccc(CCNC(=O)CN2C(=O)c3cccnc3Oc3ccc(C)cc32)cc1 do in these assays?
OX1R antag-1: -12; TAAR1 agonist: 8; OX1R antag-2: 17; TAAR1 antag: 74*; CHO parental Ca: -26; TAAR1 nonsel count: 25*; TAAR1 antag conf: 53*; Ga16 nonsel ag: 7; TAAR1 ag counter: 9

Results for COCCNC(=S)N(C)[C@H]1C[C@H]2c3[nH]c4c(-c5ccc6c(c5)OCO6)cccc4c3CCN2C(=O)[C@H]1[C@H](C)O ?
TAAR1 agonist: 15; TAAR1 antag: 62*; TAAR1 nonsel count: 29*; TAAR1 antag conf: 45; Ga16 nonsel ag: 4; TAAR1 ag counter: 8

How did O=C(NCc1cc([N+](=O)[O-])ccc1O)c1cc(-c2ccncc2)nc2ccccc12 do in these assays?
OX1R antag-1: -10; TAAR1 agonist: 19; OX1R antag-2: 53; TAAR1 antag: 67*; CHO parental Ca: -15; TAAR1 nonsel count: 32*; TAAR1 antag conf: 56*; Ga16 nonsel ag: 11; TAAR1 ag counter: 8

How did CCOC(=O)N1CCN(Cc2nc3ccc([N+](=O)[O-])cc3c(=O)n2-c2ccccc2F)CC1 do in these assays?
OX1R antag-1: -9; TAAR1 agonist: 19; OX1R antag-2: 23; TAAR1 antag: 71*; CHO parental Ca: -22; TAAR1 nonsel count: 11; TAAR1 antag conf: 15; Ga16 nonsel ag: 4; TAAR1 ag counter: 9

Results for Cc1cccc2nc(-c3ccccc3)c(-c3ccc(CN4CCC(c5nc6ccccc6[nH]5)CC4)cc3)nc12 ?
TAAR1 agonist: 10; TAAR1 antag: 15

Results for O=C(CCN1C(=O)/C(=C\c2ccccc2)SC1=S)N1CCOCC1 ?
OX1R antag-1: -17; TAAR1 agonist: 6; OX1R antag-2: 17; TAAR1 antag: 2; CHO parental Ca: -16

How did O=C(c1ccccc1)c1coc(-c2ccccc2)c1 do in these assays?
TAAR1 agonist: 7; TAAR1 antag: 15

How did COc1cccc(OCC(=O)Nc2ccccc2NC(C)=O)c1 do in these assays?
OX1R antag-1: -8; TAAR1 agonist: 2; OX1R antag-2: 10; TAAR1 antag: -1; CHO parental Ca: 1

Results for COc1ccccc1NS(=O)(=O)c1ccc(C(=O)Nc2ncccc2O)cc1 ?
OX1R antag-1: -30; OX1R antag-2: 1; CHO parental Ca: -13

What do the screens show for `O=C(CCc1c[nH]c2ccccc12)Nc1ccc(Nc2cccnc2)c(Br)c1`?
TAAR1 agonist: 7; TAAR1 antag: 71*; TAAR1 nonsel count: 31*; TAAR1 antag conf: 39; Ga16 nonsel ag: 7; TAAR1 ag counter: 8

What do the screens show for `C=CCC[C@@H](Cc1ccc(F)cc1)C(=O)OC[C@H](Cc1c[nH]c2ccccc12)NC(=O)[C@H](CC=C)CC(=O)NCCO`?
OX1R antag-1: 22; TAAR1 agonist: 22; OX1R antag-2: 18; TAAR1 antag: 75*; CHO parental Ca: -17; TAAR1 nonsel count: 30*; TAAR1 antag conf: 42; Ga16 nonsel ag: 7; TAAR1 ag counter: 7

What do the screens show for `Oc1[nH]c2ccccc2c1N=Nc1nc(Nc2ccccc2)nc(N2CCOCC2)n1`?
OX1R antag-1: -29; TAAR1 agonist: 11; OX1R antag-2: 21; TAAR1 antag: 53*; CHO parental Ca: -28; TAAR1 nonsel count: 29*; TAAR1 antag conf: 45; Ga16 nonsel ag: 6; TAAR1 ag counter: 9

Results for CCCCc1c(-c2ccc(F)cc2)ncn1CCc1ccccc1OC ?
TAAR1 agonist: 26; TAAR1 antag: 54*; TAAR1 nonsel count: 23*; TAAR1 antag conf: 38; Ga16 nonsel ag: 3; TAAR1 ag counter: 43*

How did COc1ccc(-n2nc(C(=O)NCC(=O)NCC3COc4ccccc4O3)c3ccccc3c2=O)cc1OC (stereo not given) do in these assays?
OX1R antag-1: -14; TAAR1 agonist: 13; OX1R antag-2: 55; TAAR1 antag: 58*; CHO parental Ca: -15; TAAR1 nonsel count: 27*; TAAR1 antag conf: 49*; Ga16 nonsel ag: 7; TAAR1 ag counter: 5

How did Cc1ccc2sc(NNC(=O)c3cc(-c4cccs4)nc4ccccc34)nc2c1C do in these assays?
OX1R antag-1: -14; TAAR1 agonist: 7; OX1R antag-2: 11; TAAR1 antag: 11; CHO parental Ca: -13
